Dyrk1A ADPGlo = rat Dyrk1A kinase inhibitors, primary screen, biochemical, single point, plate reader | inhibition, % at 12.5 µM | hit rate 0.43% among 310,000 | Dual specificity tyrosine-phosphorylation-regulated kinase 1A (Rattus norvegicus), Q63470 | ADP-Glo luminescence, NFATc1 peptide; in the data active means inhibition above about 50%;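 further: plate controls were vehicle with enzyme for no effect and no enzyme for full effect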
GSK3B inh = human GSK3beta kinase inhibitors, primary screen, biochemical, cell-free homogeneous, HTS; GST-GSK3beta kinase, ADP-Glo luminescence, 60 min; hits give low values; Glycogen synthase kinase-3 beta (Homo sapiens), P49841; activity score (negative = inhibition), % at 10 µM; hit rate 0.038% among 300,000;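 active means more than half of replicate wells score below -50%, meaning over 50% inhibition versus plate controls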;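 further: 0% = median DMSO wells and -100% = median GW8510 positive control wells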
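Assay system: GST-tagged human GSK3beta kinase, cell-free; Input: 1.6 ng GSK3beta; Medium: Tris/MgCl2 kinase buffer; Timing: 60 min enzyme reaction, room temperature; Signal: ADP-Glo luminescence quantifying ADP generated by kinase; Evaluation: score relative to plate controls; Benchmarks: DMSO neutral wells and GW8510 at 20 µM as positive.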
CDK5 p35 inh = inhibitors of human CDK5/p35 kinase, primary screen, biochemical, single concentration; Cyclin-dependent kinase 5 (Homo sapiens) + Cyclin-dependent kinase 5 activator 1 (Homo …; Recombinant CDK5/p35, ADP-Glo luminescence, 60 min; inhibition, % at 10 µM; hit rate 0.01% among 330,000; AID 488839, 2010;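 active means highest replicate inhibition of at least 50% and at least 75% of replicates reaching 50%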;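 further: plate controls were DMSO neutral control for no effect and GW8510 at 10 µM for full effect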
STK33 inh = inhibitors of purified STK33 kinase, primary screen, biochemical, ADP-Glo luminescence, homogeneous, cell-free. hit rate 0.073% among 320,000. MBP phosphorylation. AID 2661, 2010. inhibition, % at 10 µM;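 active means inhibition at or above 25%, using the most active replicate where run in duplicate; inactive means inhibition below 25%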
GSK3A inh = blockers of GSK3A enzyme activity – biochemical, luminescence, cell-free homogeneous, HTS, primary screen; hit rate 0.1% among 320,000; Glycogen synthase kinase-3 alpha (Homo sapiens), P49840; inhibition, % at 10 µM; GSK-3 alpha kinase, ADP-Glo luminescence, 60 min;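 active means more than half of replicates show inhibition above 20%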;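 further: GST-tagged GSK-3 alpha with peptide substrate and 25 µM ATP; 0% = DMSO neutral wells and 100% = GW8510 positive control wells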
An asterisk follows results filed as active. This excerpt belongs to a sample that is enriched for hits.

O=c1[nH][nH]c2c(N=Cc3ccccc3O)ccc(F)c12 was read as Dyrk1A ADPGlo 58* and CDK5 p35 inh -2.
`Cc1cn(C2OC(CC(=O)Oc3ccccc3)C(O)C2O)c(=O)[nH]c1=O` (stereo unspecified) gave Dyrk1A ADPGlo -7, GSK3B inh -25, CDK5 p35 inh 0, STK33 inh 0 and GSK3A inh 52*.
For O=C1NC(=S)/C(=C\c2ccc(-c3ccccc3Cl)o2)S1 the results were Dyrk1A ADPGlo 3, GSK3B inh 3, CDK5 p35 inh -1, STK33 inh -1 and GSK3A inh -5.
For Cc1cc(C)n(CCC(=O)N=Nc2c(O)[nH]c3ccc(Br)cc23)n1 the results were Dyrk1A ADPGlo -3, GSK3B inh -16, CDK5 p35 inh 1, STK33 inh 0 and GSK3A inh 73*.
O=c1[nH]cccc1-c1nc2ccccc2[nH]1 was read as Dyrk1A ADPGlo 10, GSK3B inh -2, CDK5 p35 inh -3, STK33 inh 10 and GSK3A inh 72*.
O=C(Nc1ccc(Cl)c(Cl)c1)Nc1nccs1 was read as Dyrk1A ADPGlo 3, GSK3B inh -1, CDK5 p35 inh 0, STK33 inh 3 and GSK3A inh -2.
Cc1cccc(/C(N)=N/OC(=O)c2ccc3c(c2)OCO3)c1 was read as Dyrk1A ADPGlo 23, GSK3B inh -25, CDK5 p35 inh 23, STK33 inh 32* and GSK3A inh 35.
Screening OCCCNc1ncnc2oc(-c3ccccc3)c(-c3ccccc3)c12 returned Dyrk1A ADPGlo 17, GSK3B inh -1, CDK5 p35 inh 4, STK33 inh 15 and GSK3A inh 9.
Screening O=S1(=O)c2cccc3cccc(c23)N1Cc1nnc(-c2ccccc2Br)o1 returned Dyrk1A ADPGlo 12, GSK3B inh -2, CDK5 p35 inh 3, STK33 inh 0 and GSK3A inh 1.
`CCOC(=O)c1cnc2ccc(Cl)cc2c1N1CCN(C)CC1` gave Dyrk1A ADPGlo 35, GSK3B inh -42, CDK5 p35 inh 3, STK33 inh 4 and GSK3A inh 64*.
For C/C(NCCCn1ccnc1)=C(\C#N)C(N)=O the results were Dyrk1A ADPGlo 6, GSK3B inh -22, CDK5 p35 inh 0, STK33 inh -1 and GSK3A inh 51*.
For CCOc1ccc(N2CC(C(=O)Nc3ccccc3C(=O)N3CCOCC3)CC2=O)cc1 (stereo unspecified) the results were Dyrk1A ADPGlo 6, GSK3B inh -1, CDK5 p35 inh -1, STK33 inh -2 and GSK3A inh -1.
O=C(O)c1ccc(S(=O)(=O)/N=C2\C=C(Nc3ccccc3F)C(=O)c3ccccc32)cc1 was read as Dyrk1A ADPGlo 57*, GSK3B inh -12, CDK5 p35 inh 4, STK33 inh 19 and GSK3A inh 20.
Screening C=CC(=O)Nc1cccc(Nc2nc(N[C@H]3CC[C@H](N(C)C)CC3)nc3c2ncn3C(C)C)c1 returned Dyrk1A ADPGlo 88* and CDK5 p35 inh 83*.
For Clc1cccc(-c2csc(Nc3cccnc3)n2)c1 the results were Dyrk1A ADPGlo -4, GSK3B inh 0, CDK5 p35 inh 1, STK33 inh -1 and GSK3A inh 0.
O=C(N/N=C/c1ccccn1)c1sc2ccccc2c1Cl was read as Dyrk1A ADPGlo 64*, GSK3B inh -18, CDK5 p35 inh 1, STK33 inh 8 and GSK3A inh 21.
Screening c1cncc(Nc2nc(-c3cccnc3)cs2)c1 returned Dyrk1A ADPGlo 32, GSK3B inh -11, CDK5 p35 inh 2, STK33 inh 34* and GSK3A inh 10.
`CN1/C(=C/C=C(/C#N)C(N)=O)C(C)(C)c2ccccc21` gave Dyrk1A ADPGlo 11, GSK3B inh -35, CDK5 p35 inh 4, STK33 inh 3 and GSK3A inh 63*.
